In ChEMBL document CHEMBL1938254, “Semisynthetic neoboutomellerone derivatives as ubiquitin-proteasome pathway inhibitors” (Bioorg Med Chem, 2012):
Several values for one entry are separate records, joined by “and”; a condition that tells them apart may be missing. Equal entries are not always repeated.

Experiments:
Type in all cases: cell-based
[1] = Inhibition of chymotrypsin-like activity of 20S proteasome in human DLD1 cells transfected with 4Ub-Luc gene using Succinyl-Leu-Leu-Val-Tyr-AMC as substrate after 6 hrs by spectrofluorometric analysis; details: dld-1
Method in brief: (§1)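 DLD-1 4Ub-Luc cells seeded at 10⁴ cells/well, exposed to compound or solvent for 6 h, then 30 min in reaction buffer (30 mM Tris–HCl pH 7.5, 1 mM ATP). Chymotrypsin-like and PGPH activities read with specific fluorogenic substrates.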

[2] = test system: DLD-1; experiment: Inhibition of 20S proteasome in human DLD1 cells transfected with 4Ub-Luc gene assessed as bioluminescence induction factor at 1 uM after 8 hrs by luciferase reporter gene assay relative to epoxomicin
Method in brief: (§2)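 Stably transfected DLD-1 cells expressing 4Ub-Luc reporter, cultured in MEM with 5% heat-inactivated serum. Seeded at 10⁴ cells/well and treated with compound or solvent for 8 h. Luciferase activity in lysates read by luminometer. Induction factor = signal of treated over untreated cells, normalised to epoxomicin at 10^-7 M run in parallel (set to 100). IF ≥10 counted active.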

[3] = Inhibition of peptide-glutamyl-peptide-hydrolyzing activity of 20S proteasome in human DLD1 cells transfected with 4Ub-Luc gene using Z-Leu-Leu-Glu-AMC as substrate after 6 hrs by spectrofluorometric analysis; details: dld-1; method in brief: as §1
[4] = test system: DLD-1; experiment: Inhibition of 20S proteasome activity in human DLD1 cells transfected with 4Ub-Luc gene assessed as bioluminescence induction factor at 10 uM after 8 hrs by luciferase reporter gene assay relative to epoxomicin; method in brief: as §2
[5] = test system: DLD-1; experiment: Inhibition of 20S proteasome in human DLD1 cells transfected with 4Ub-Luc gene assessed as bioluminescence induction factor at 5 uM after 8 hrs by luciferase reporter gene assay relative to epoxomicin; method in brief: as §2
[6] = test system: DLD-1; experiment: Inhibition of 20S proteasome in human DLD1 cells transfected with 4Ub-Luc gene assessed as bioluminescence induction factor at 0.5 uM after 8 hrs by luciferase reporter gene assay relative to epoxomicin; method in brief: as §2

Structure (SMILES) | IC50 [1] | fold change (FC) [2] | IC50 [3] | fold change (FC) [4] | fold change (FC) [5] | fold change (FC) [6]
CC(=O)O[C@H]1C[C@@]2(C)[C@@H]3CC[C@H]4[C@H](C)C(=O)C=C[C@@]45C[C@@]35CC[C@]2(C)[C@H]1[C@H](C)[C@@H](O)C(=O)C=C(C)C | > 1000 µM | 1.1 | > 1000 µM | 53 | 5.2 | 
C=C(C(=O)[C@H](OC(C)=O)[C@@H](C)[C@H]1[C@@H](OC(C)=O)C[C@@]2(C)[C@@H]3CC[C@H]4[C@H](C)C(=O)C=C[C@@]45C[C@@]35CC[C@]12C)[C@@H](C)COC | 86 µM | 40 | 100 µM |  | 44 | 1.4
C=CCOC[C@H](C)C(=C)C(=O)[C@H](OC(C)=O)[C@@H](C)[C@H]1[C@@H](OC(C)=O)C[C@@]2(C)[C@@H]3CC[C@H]4[C@H](C)C(=O)C=C[C@@]45C[C@@]35CC[C@]12C | 100 µM | 15 | 100 µM | 19 | 49 | 1.8
C=C(C(=O)[C@H](O)[C@@H](C)[C@H]1[C@@H](OC(C)=O)C[C@@]2(C)[C@@H]3CC[C@H]4[C@H](C)C(=O)C=C[C@@]45C[C@@]35CC[C@]12C)[C@@H](C)COCOC(C)=O | 22 µM | 40 | 31 µM | 3 | 34 | 1.7
C=C(C(=O)[C@H](OC(C)=O)[C@@H](C)[C@H]1[C@@H](OC(C)=O)C[C@@]2(C)[C@@H]3CC[C@H]4[C@H](C)/C(=N\NC(N)=O)C=C[C@@]45C[C@@]35CC[C@]12C)[C@@H](C)CO | 8.6 µM | 1.4 | 4.1 µM | 30 | 99 | 
C=C(C(=O)[C@H](O)[C@@H](C)[C@H]1[C@@H](OC(C)=O)C[C@@]2(C)[C@@H]3CC[C@H]4[C@H](C)C(=O)C=C[C@@]45C[C@@]35CC[C@]12C)[C@@H](C)COC(=O)CCC(=O)O | 61 µM | 62 and 46 | 47 µM | 3.5 and 5 | 11 and 18 | 6 and 2.6
C=C(C(=O)[C@H](OC(C)=O)[C@@H](C)[C@H]1[C@@H](OC(C)=O)C[C@@]2(C)[C@@H]3CC[C@H]4[C@H](C)C(=O)C=C[C@@]45C[C@@]35CC[C@]12C)C(C)C | > 1000 µM | 7.2 | > 1000 µM | 19 | 74 | 
C=C(C(=O)[C@H](OC(=O)CCC(=O)O)[C@@H](C)[C@H]1[C@@H](OC(C)=O)C[C@@]2(C)[C@@H]3CC[C@H]4[C@H](C)C(=O)C=C[C@@]45C[C@@]35CC[C@]12C)[C@@H](C)COC(C)=O | 12 µM | 69 | 10 µM | 3 | 16 | 2
C=C(C(=O)[C@H](OC(C)=O)[C@@H](C)[C@H]1[C@@H](OC(C)=O)C[C@@]2(C)[C@@H]3CC[C@H]4[C@H](C)/C(=N\OC)C=C[C@@]45C[C@@]35CC[C@]12C)[C@@H](C)CO | 11 µM | 0.7 | 12 µM | 24 | 3.4 | 
C=C(C(=O)[C@H](O)[C@@H](C)[C@H]1[C@@H](OC(C)=O)C[C@@]2(C)[C@@H]3CC[C@H]4[C@H](C)C(=O)C=C[C@@]45C[C@@]35CC[C@]12C)C(C)C | > 1000 µM | 2.4 | > 1000 µM | 20 | 65 | 
C=C(C(=O)[C@H](OC(C)=O)[C@@H](C)[C@H]1[C@@H](OC(C)=O)C[C@@]2(C)[C@@H]3CC[C@H]4[C@H](C)C(=O)C=C[C@@]45C[C@@]35CC[C@]12C)[C@@H](C)COC(=O)CCN(CC)CC | 10 µM | 26 | 9.4 µM | 2.7 | 11 | 1.5
C=C(C(=O)[C@H](O)[C@@H](C)[C@H]1[C@@H](OC(C)=O)C[C@@]2(C)[C@@H]3CC[C@H]4[C@H](C)C(=O)C=C[C@@]45C[C@@]35CC[C@]12C)[C@@H](C)COC(=O)CN(C)C |  | 22 and 17 |  | 6.8 and 4 | 35 and 34 | 1.3
